Source: ChEMBL document CHEMBL1128340, “Nonpeptidic inhibitors of human leukocyte elastase. 6. Design of a potent, intratracheally active, pyridone-based trifluoromethyl ketone” (J Med Chem, 1995)
Active and inactive are the calls of the source. The rule behind the calls is not given here.

Experiments:
Neutrophil elastase = target: T1, Neutrophil elastase (Homo sapiens, UniProt P08246); test: In vitro inhibition constant (Ki) against human leukocyte elastase (HLE-catalyzed hydrolysis of MeO-Suc-Ala-Ala-Pro-Ala-pNA)
T1 sequence (P08246 whole entry): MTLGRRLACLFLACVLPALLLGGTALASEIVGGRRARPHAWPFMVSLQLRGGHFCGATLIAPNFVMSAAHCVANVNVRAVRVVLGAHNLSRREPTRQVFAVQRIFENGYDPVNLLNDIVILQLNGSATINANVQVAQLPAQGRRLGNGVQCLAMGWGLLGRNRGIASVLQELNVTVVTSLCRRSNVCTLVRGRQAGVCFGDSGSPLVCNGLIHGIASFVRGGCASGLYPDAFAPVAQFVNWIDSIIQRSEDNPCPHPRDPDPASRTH

Cricetinae gen. sp. [1] = test: Compound at an intratracheal dose of 100 nM was tested in vivo in hamster for the inhibition of elastase-induced lung hemorrhage by acute hemorrhagic assay; format: functional, Cricetulus griseus
Summary of the method: (§1)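 Hamster acute hemorrhagic assay: test agent given intratracheally at 100 nmol/animal 30 min before intratracheal instillation of 50 μg HLE. Read-out is percent inhibition of elastase-induced lung hemorrhage versus controls. Significance is by Student's t test, P < 0.05; NS means not significant at that dose.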

Cricetinae gen. sp. [2] = test: Compound at an oral dose of 2.5 mg/Kg was tested in vivo in hamster for the inhibition of elastase-induced lung hemorrhage by acute hemorrhagic assay; Not statistically significant; format: functional, organism-based; conditions: Cricetulus griseus
Cricetinae gen. sp. [3] = test: Compound at an intratracheal dose of […] was tested in vivo in hamster for the inhibition of elastase-induced lung hemorrhage by acute hemorrhagic assay; Not statistically significant; format: functional, organism-based; conditions: Cricetulus griseus; summary of the method: as §1
Cricetinae gen. sp. [4] = test: Compound at an oral dose of 5 mg/Kg was tested in vivo in hamster for the inhibition of elastase-induced lung hemorrhage by acute hemorrhagic assay; Not statistically significant; format: functional, organism-based; conditions: Cricetulus griseus

Structure (SMILES)	Ki (Neutrophil elastase) [nM]	Inhibition (Cricetinae gen. sp. [1]) [%]	inhibition (Cricetinae gen. sp. [2])	inhibition (Cricetinae gen. sp. [3])	inhibition (Cricetinae gen. sp. [4])
CC(C)C(NC(=O)Cn1c(-c2ccccc2)ccc(NC=O)c1=O)C(=O)C(F)(F)F (stereo unspecified)				inactive	
CC(C)C(NC(=O)Cn1c(-c2ccccc2)ccc(NS(=O)(=O)c2ccccc2)c1=O)C(=O)C(F)(F)F (stereo unspecified)				inactive	inactive
CC(=O)Nc1ccc(S(=O)(=O)Nc2ccc(-c3ccccc3)n(CC(=O)NC(C(=O)C(F)(F)F)C(C)C)c2=O)cc1 (stereo unspecified)		95			

Further lines, with some results ahead:

Ki (Neutrophil elastase) [nM]	Structure (SMILES)	Inhibition (Cricetinae gen. sp. [1]) [%]	inhibition (Cricetinae gen. sp. [2])	inhibition (Cricetinae gen. sp. [3])	inhibition (Cricetinae gen. sp. [4])
9.4	CC(C)C(NC(=O)Cn1c(-c2ccccc2)ccc(NS(=O)(=O)c2ccc(C(=O)NS(=O)(=O)c3ccc(Cl)cc3)cc2)c1=O)C(=O)C(F)(F)F (stereo unspecified)	96	inactive		
18	Cc1ccccc1S(=O)(=O)NC(=O)c1ccc(S(=O)(=O)Nc2ccc(-c3ccccc3)n(CC(=O)NC(C(=O)C(F)(F)F)C(C)C)c2=O)cc1 (stereo unspecified)	97	inactive		
8	COc1ccc(S(=O)(=O)N[C@H](C(=O)N2CCC[C@H]2C(=O)NC(C(=O)C(F)(F)F)C(C)C)C(C)C)cc1 (stereo partly specified)				
